Assays:
Trypanosoma cruzi [1] = assay: Antitrypanosomal activity against Trypanosoma cruzi Colombiana Tc1 epimastigotes measured after 72 hrs; type: functional, organism-based; details: for IC50: Trypanosoma cruzi, Colombiana, 72 h
Summary of the method: (§1)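 Exponentially growing epimastigotes (1.0*10^7 parasites/mL) cultured in LIT-FCS medium with compound from 0.4 to 300.0 µM, added from DMSO stock (DMSO ≤1.0%), 72 h at 28 °C. Viable parasites read by absorbance at 562 nm. PGI computed against untreated culture after subtracting compound/medium blanks. IC50 from sigmoid dose-response fit using at least six concentrations. Triplicates, at least two independent experiments.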

Trypanosoma cruzi [2] = assay: Antitrypanosomal activity against Trypanosoma cruzi Y Tc2 amastigotes infected in human U2OS cells up to 200 uM after 72 hrs by Draq5 staining based HCS analysis relative to control; type: functional
Summary of the method: (§2)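 U2OS cells (700/well, high-glucose DME, 10% FBS) seeded and incubated 24 h. Then infected with 2,800 Y-strain trypomastigotes harvested from LLC-MK2 cells. On day 3, 14-point 2-fold dilutions added, top 200 μM, 1% DMSO, 72 h. Fixed in 4% PFA, Draq5 stained, imaged at 20x. Infection ratio normalized to DMSO-mock infected and uninfected controls. IC50 by sigmoidal variable-slope fit. Doublets, duplicate experiments.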

[3] = Cytotoxicity against human U2OS cells assessed as reduction in cell viability; type: cell-based
Trypanosoma cruzi [4] = assay: Antitrypanosomal activity against Trypanosoma cruzi Y Tc2 amastigotes infected in human U2OS cells after 72 hrs by Draq5 staining based HCS analysis; type: functional, organism-based; summary of the method: as §2
Trypanosoma cruzi [5] = assay: Antitrypanosomal activity Trypanosoma cruzi Y Tc2 epimastigotes measured after 72 hrs; type: functional, organism-based; details: for IC50: Trypanosoma cruzi, Y, 72 h; summary of the method: as §1
[6] = Selectivity index, ratio of CC50 for cytotoxicity against human U2OS cells to IC50 for Trypanosoma cruzi Y Tc2 amastigotes infected in human U2OS cells; type: toxicity, cell-based; details: read-out: Ratio CC50/IC50
Summary of the method: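 Ratio of U2OS CC50 to Y-strain amastigote IC50, both from the same 72 h Draq5-stained HCS assay in infected U2OS cells (2-fold series up to 200 μM, 1% DMSO).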

Trypanosoma cruzi [7] = assay: Antitrypanosomal activity against Trypanosoma cruzi Silvio X10 cl1 Tc1 epimastigotes measured after 72 hrs; type: functional, organism-based; details: for IC50: Trypanosoma cruzi, Silvio X10 cl1, 72 h
Summary of the method: as §1, with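 “°C.” for “°C. Viable parasites read by absorbance at 562 nm.”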

Trypanosoma cruzi [8] = assay: Antitrypanosomal activity Trypanosoma cruzi Bug 2149 cl10 Tc5 epimastigotes measured after 72 hrs; type: functional, organism-based; details: for IC50: Trypanosoma cruzi, Bug 2149 cl10, CL1-0, 72 h
Summary of the method: as §1, with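 “°C.” for “°C. Viable parasites read by absorbance at 562 nm.”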

Row | SMILES | log1/IC50 (Trypanosoma cruzi [1]) | IC50 (Trypanosoma cruzi [1]) [µM] | Emax (Trypanosoma cruzi [2]) [%] | CC50 [3] [µM] | IC50 (Trypanosoma cruzi [4]) [µM] | log1/IC50 (Trypanosoma cruzi [5]) | selectivity ratio [6] | log1/IC50 (Trypanosoma cruzi [7]) | log1/IC50 (Trypanosoma cruzi [8]) | IC50 (Trypanosoma cruzi [5]) [µM] | IC50 (Trypanosoma cruzi [7]) [µM] | IC50 (Trypanosoma cruzi [8]) [µM]
1 | O=C(Cc1ccccc1)N/N=C/c1ccc([N+](=O)[O-])o1 | 5 | 10.1 | – | – | – | – | – | – | – | – | – | –
2 | O=C(Cn1ccnc1[N+](=O)[O-])NCc1ccccc1 [BENZNIDAZOLE] | – | 47.9 | 85.2 | > 200 | 64.3 | – | – | – | – | – | – | –
3 | O=C(N/N=C/c1ccc([N+](=O)[O-])o1)c1ccccc1 | 4.95 | 11.3 | – | – | – | – | – | – | – | – | – | –
4 | O=C(N/N=C/c1ccc([N+](=O)[O-])o1)c1ccc(O)cc1 [NIFUROXAZIDE] | 3.73 | 188 | 91.9 | 45.7 | 4.26 | 3.52 | 10.7 | 3.52 | 3.52 | – | – | –
5 | CCCc1ccc(C(=O)N/N=C/c2ccc([N+](=O)[O-])o2)cc1 | 5.14 | 7.25 | – | – | – | – | – | – | – | – | – | –
6 | CCCCCCCCC(=O)N/N=C/c1ccc([N+](=O)[O-])o1 | 5.09 | 8.07 | – | – | – | – | – | – | – | – | – | –
7 | O=C(N/N=C/c1ccc([N+](=O)[O-])o1)c1cccc(C(F)(F)F)c1 | 5 | 9.98 | – | – | – | 4.98 | – | 4.59 | 4.84 | 10.6 | 25.5 | 14.6
8 | CCCCCC(=O)N/N=C/c1ccc([N+](=O)[O-])o1 | 5.12 | 7.58 | 115 | 19.3 | 2.61 | – | 7.39 | – | – | – | – | –
9 | COc1ccc(C(=O)N/N=C/c2ccc([N+](=O)[O-])o2)cc1 | 5.09 | 8.08 | – | – | – | – | – | – | – | – | – | –
10 | O=C(N/N=C/c1ccc([N+](=O)[O-])o1)c1ccc(Cl)cc1 | 5.06 | 8.64 | – | – | – | – | – | – | – | – | – | –
11 | CCc1ccc(C(=O)N/N=C/c2ccc([N+](=O)[O-])o2)cc1 | 5.18 | 6.55 | – | – | – | 5.04 | – | 4.91 | 5.02 | 9.11 | 12.3 | 9.53
12 | Cc1cccc(C(=O)N/N=C/c2ccc([N+](=O)[O-])o2)c1 | 5.07 | 8.53 | – | – | – | – | – | – | – | – | – | –
13 | CC(C)(C)c1ccc(C(=O)N/N=C/c2ccc([N+](=O)[O-])o2)cc1 | 5.21 | 6.1 | 98.4 | > 200 | 1.43 | – | > 140 | – | – | – | – | –
14 | O=C(N/N=C/c1ccc([N+](=O)[O-])o1)c1ccc2ccccc2c1 | 5.12 | 7.58 | 97 | 64.2 | 1.87 | 5.15 | 34.3 | 5.02 | 5 | 7.15 | 9.59 | 9.9
15 | O=C(N/N=C/c1ccc([N+](=O)[O-])o1)c1ccccc1Oc1ccccc1 | 5.24 | 5.79 | – | – | – | – | – | – | – | – | – | –
16 | CCCCNc1ccc(C(=O)N/N=C/c2ccc([N+](=O)[O-])o2)cc1 | 5.4 | 3.94 | 102 | 12 | 0.35 | 5.47 | 34.4 | 5.36 | 5.35 | – | – | –
17 | CC(C)c1ccc(C(=O)N/N=C/c2ccc([N+](=O)[O-])o2)cc1 | 5.22 | – | – | – | – | – | – | – | – | – | – | –

Row | SMILES | log1/IC50 (Trypanosoma cruzi [1]) | IC50 (Trypanosoma cruzi [1]) [µM] | Emax (Trypanosoma cruzi [2]) [%] | CC50 [3] [µM] | IC50 (Trypanosoma cruzi [4]) [µM] | log1/IC50 (Trypanosoma cruzi [5]) | selectivity ratio [6] | log1/IC50 (Trypanosoma cruzi [7]) | log1/IC50 (Trypanosoma cruzi [8]) | IC50 (Trypanosoma cruzi [5]) [µM] | IC50 (Trypanosoma cruzi [7]) [µM] | IC50 (Trypanosoma cruzi [8]) [µM]
18 | O=C(N/N=C/c1ccc([N+](=O)[O-])o1)c1cccc([N+](=O)[O-])c1 | 4.39 | 40.6 | – | – | – | 4.36 | – | 4.28 | 4.52 | 44.1 | 52.3 | 30.4
19 | Cc1nnsc1C(=O)N/N=C/c1ccc([N+](=O)[O-])o1 | 4.85 | 14.2 | – | – | – | 4.76 | – | 4.47 | 4.73 | 17.3 | 34.1 | 18.7
20 | O=C(N/N=C/c1ccc([N+](=O)[O-])o1)c1ccco1 | 4.88 | 13.1 | – | – | – | 4.6 | – | 4.75 | 5 | 24.9 | 17.9 | 9.99
21 | CC(=O)N/N=C/c1ccc([N+](=O)[O-])o1 [NIHYDRAZONE] | 5.02 | 9.52 | 98.7 | 39.2 | 4.62 | – | 8.49 | – | – | – | – | –
22 | N#CCC(=O)N/N=C/c1ccc([N+](=O)[O-])o1 | 4.22 | 60.6 | – | – | – | 4.09 | – | 4.39 | 4.56 | 80.2 | 40.5 | 27.4
23 | CC(C)(C)OC(=O)N/N=C/c1ccc([N+](=O)[O-])o1 | 5.13 | 7.41 | – | – | – | – | – | – | – | – | – | –
24 | CCCCOc1ccc(C(=O)N/N=C/c2ccc([N+](=O)[O-])o2)cc1 | 5.54 | 2.86 | 115 | 46.6 | 1.46 | 5.46 | 31.9 | 5.29 | 5.37 | – | – | –
25 | CN(C)c1ccc(C(=O)N/N=C/c2ccc([N+](=O)[O-])o2)cc1 | 4.07 | 85.5 | – | – | – | – | – | – | – | – | – | –
26 | Cc1ccc(C(=O)N/N=C/c2ccc([N+](=O)[O-])o2)cc1 | 4.92 | 11.9 | – | – | – | – | – | – | – | – | – | –
27 | N#Cc1ccc(C(=O)N/N=C/c2ccc([N+](=O)[O-])o2)cc1 | 4.69 | 20.2 | 95.5 | 21.4 | 1.77 | – | 12.1 | – | – | – | – | –
28 | O=C(N/N=C/c1ccc([N+](=O)[O-])o1)C1CCCC1 | 5.01 | 9.67 | – | – | – | – | – | – | – | – | – | –
29 | O=C(N/N=C/c1ccc([N+](=O)[O-])o1)c1cccs1 | 4.82 | 15.1 | 94.5 | 57.2 | 1.06 | 5.26 | 53.9 | 4.89 | 5.16 | 5.51 | 12.8 | 6.87
30 | O=C(N/N=C/c1ccc([N+](=O)[O-])o1)C1CCCCC1 | 4.99 | 10.2 | 119 | 25.4 | 2.9 | – | 8.77 | – | – | – | – | –
31 | CCOc1ccc(C(=O)N/N=C/c2ccc([N+](=O)[O-])o2)cc1 | 4.94 | 11.6 | – | – | – | 5.01 | – | 4.86 | 5.2 | 9.74 | 13.8 | 6.26
32 | COc1ccc(C(=O)N/N=C/c2ccc([N+](=O)[O-])o2)cc1OC | 4.58 | 26.6 | – | – | – | 4.85 | – | 4.56 | 4.76 | 14.2 | 27.3 | 17.2
33 | CCCCc1ccc(C(=O)N/N=C/c2ccc([N+](=O)[O-])o2)cc1 | 5.61 | 2.45 | 115 | 19.6 | 1.33 | 5.51 | 14.7 | 5.32 | 5.33 | – | – | –
34 | CCCOc1ccc(C(=O)N/N=C/c2ccc([N+](=O)[O-])o2)cc1 | 5.28 | 5.26 | – | – | – | – | – | – | – | – | – | –
